Bioassay records (PubChem BioAssay)
Rows were chosen to be rich in hits. Some 3.4% of all compounds tested hit in one or more screens of this group.
ANO1 block: mouse TMEM16A channel inhibition, primary screen. Q8BHY3. HEK293 TMEM16A/YFP iodide influx fluorescence, ionomycin. normalized B-score (activity score, 25-100; higher = stronger inhibition) at 10 µM. 310,000 tested, 1.2% active;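 active means ratio plate-corrected score three or more library SD toward inhibition, starting fluorescence score within five deviations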;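 further: score derived from kinetic fluorescence span divided by baseline fluorescence per well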
Target sequence (Q8BHY3 whole entry, looked up): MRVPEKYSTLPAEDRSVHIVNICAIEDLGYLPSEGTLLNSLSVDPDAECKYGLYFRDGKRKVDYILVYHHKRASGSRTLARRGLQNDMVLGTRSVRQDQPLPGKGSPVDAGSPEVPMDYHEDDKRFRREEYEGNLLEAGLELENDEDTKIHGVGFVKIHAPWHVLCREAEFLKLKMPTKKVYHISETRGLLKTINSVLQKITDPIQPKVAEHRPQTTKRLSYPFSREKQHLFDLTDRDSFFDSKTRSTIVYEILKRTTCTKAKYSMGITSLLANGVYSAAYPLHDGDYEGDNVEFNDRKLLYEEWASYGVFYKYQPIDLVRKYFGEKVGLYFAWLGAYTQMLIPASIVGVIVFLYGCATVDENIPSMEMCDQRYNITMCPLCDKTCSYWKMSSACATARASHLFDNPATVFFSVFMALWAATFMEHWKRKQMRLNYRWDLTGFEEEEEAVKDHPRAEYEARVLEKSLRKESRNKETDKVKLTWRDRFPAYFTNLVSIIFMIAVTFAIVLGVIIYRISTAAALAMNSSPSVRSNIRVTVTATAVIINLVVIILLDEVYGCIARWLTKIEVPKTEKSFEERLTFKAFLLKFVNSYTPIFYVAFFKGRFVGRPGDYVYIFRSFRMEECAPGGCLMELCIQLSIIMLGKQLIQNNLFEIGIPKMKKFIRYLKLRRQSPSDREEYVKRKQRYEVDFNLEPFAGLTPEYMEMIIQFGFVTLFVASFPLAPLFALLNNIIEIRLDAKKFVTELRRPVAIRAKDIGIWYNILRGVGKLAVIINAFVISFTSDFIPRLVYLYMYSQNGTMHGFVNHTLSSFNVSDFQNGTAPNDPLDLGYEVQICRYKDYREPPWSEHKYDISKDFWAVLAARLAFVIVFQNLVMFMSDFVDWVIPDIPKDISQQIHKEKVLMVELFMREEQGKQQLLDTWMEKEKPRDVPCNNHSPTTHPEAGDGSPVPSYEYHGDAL
MC4R antag cAMP: antagonists of human melanocortin 4 receptor (MC4R). AID 540295. inhibition, % at 6.5 µM. MC4R-expressing cells, MTII-stimulated cAMP, LANCE TR-FRET. 360,000 tested, 0.48% active;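 active means inhibition above its plate's cutoff, the mean of tested wells on that plate plus 3 SD, cut at about 29% in these data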;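 further: 0% = Melanotan II alone and 100% = Melanotan II plus saturating MCL0020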
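Material – human MC4R-expressing U2OS cells · Repeats – no replicates · Detection – TR-FRET with Eu-cAMP and labeled anti-cAMP, 671 nm · Times – compound 30 min, challenge 1 h, detection 1 h · Compound – single nominal compound dose of 6.5 µM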
m5-HT2A agonist: agonists of mouse serotonin 5-HT2A receptor (HTR2A). P35363. 360,000 tested, 0.66% active. CHO-K1 mHTR2A beta-arrestin complementation, luminescence; percent of 30 µM serotonin response. activation, % at 7.6 µM;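 active means activation above a run cutoff, the mean activation of all tested compounds plus 3 SD, cut at about 14% in these data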;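 further: 0% = plate median of compound wells and 100% = 30 µM serotonin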
beta cell repl: inducers of beta-cell replication in MIN6 cells | MIN6 cells proliferation, ATPlite luminescence, 48 h; cells starved in 0.2% serum; 100% = growth in 10% serum | proliferation, % at 10 µM | 330,000 tested, 0.29% active | AID 2380;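 active means compounds whose signal lies at least 3.5 SD above the mean of all wells on their plate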;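 further: 0% = DMSO-treated cells in low-serum medium and 100% = 10% serum control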
MC4R ag barr: human MC4R agonism via beta-arrestin; U2OS MC4R beta-arrestin complementation, luminescence; percent of melanotan II response, DMSO zero; activation, % at 8.9 µM; 360,000 tested, 0.98% active; AID 540308;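 active means activation above a per-plate cutoff, the mean activation of sample wells on that plate plus 3 SD, cut at about 8% in these data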
ANO1 activ: activates or potentiates the mouse TMEM16A chloride channel | AID 623877 | 340,000 tested, 0.3% active | B-score at 10 µM | HEK293 TMEM16A/YFP-H148Q/I152L, iodide quench fluorescence; active compounds read low;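 active means fluorescence-ratio B-score plate-corrected deviation score at least 3 library SD below zero, with starting fluorescence score within 5 deviations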;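 further: channel opened by trigger with iodide after compound preincubation; score built on the fluorescence ratio of max minus min over baseline; more negative score means more quench and so TMEM16A activation or potentiation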
TMEM16A reconf: re-confirmation of mouse TMEM16A chloride channel inhibitors; HEK293 TMEM16A/YFP-H148Q, iodide quench fluorescence; ionomycin added to raise cell calcium; shares compounds with ANO1 block; inhibition, % at 10 µM; 2,300 tested, 39% active;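 active means mean duplicate percent inhibition, scaled so buffer wells are 0 and the reference blocker 100, over three buffer SD above buffer mean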
TMEM16A Ca cntr: calcium mobilization counter-screen hit for TMEM16A inhibitor series | shares compounds with ANO1 block | TMEM16A/YFP HEK293, Fluo4 calcium mobilization | calcium response (% of ionomycin), % at 10 µM | 2,300 tested, 2% active | AID 652231;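 active means duplicate-averaged calcium signal over 20% of the ionomycin maximum, relative to buffer baseline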;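 further: each well's signal is peak minus trough fluorescence divided by its pre-addition baseline; 0% = buffer wells and 100% = ionomycin wells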
Parental YFP cnt: counter-screen for TMEM16A inhibitors: effect in parental YFP-HEK293 cells. 2,300 tested, under 10 active. iodide YFP quench, ionomycin. AID 652233. shares compounds with ANO1 block. YFP ratio F(max-min)/F0 at 10 µM;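 active means yellow fluorescent protein signal ratio exceeding the buffer control mean by over 5 SD of those controls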;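 further: ratio is mean of duplicate wells from kinetic YFP trace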
ClC-1 inh: selectivity of TMEM16A inhibitors: inhibition of rat ClC-1 chloride channel; ratio percent, % at 10 µM; 2,300 tested, under 10 active; CHO ClC-1-YFP, iodide influx fluorescence quench; iodide control reads 0, buffer control 100; shares compounds with ANO1 block;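 active means duplicate-mean ratio percent above the mean of iodide-only control wells, which defines zero, plus 5 of their SD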;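 further: higher percent means stronger block of ClC-1 iodide influx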
Numbers without * were called inactive; i = inactive; . = no result given.

SMILES	ANO1 block	MC4R antag cAMP	m5-HT2A agonist	beta cell repl	MC4R ag barr	ANO1 activ	TMEM16A reconf	TMEM16A Ca cntr	Parental YFP cnt	ClC-1 inh
CC1CCN(c2ccc(S(=O)(=O)N3CCC(C)CC3)cc2N)CC1	25*	8	-1	-1	0	i	30%*	i	-1	-8
CCC(C(=O)N1CCN(C(=O)c2ccco2)CC1)c1ccccc1 (centres undefined)	100*	3	5	2	0	i	i	i	-0.97	-22
Cn1cnnc1SCC(=O)Nc1sc2c(c1C#N)CCCCC2	i	2	1	0	-1	i	.	.	.	.
CCNS(=O)(=O)c1ccc(CCC(=O)N2CCN(Cc3ccccc3)CC2)cc1	i	1	1	4	-2	i	.	.	.	.
Cc1c(NC(=O)CSc2ccc(Cl)cc2)cccc1-c1nc2ncccc2o1	25*	9	0	-1	2	i	20%*	i	-0.9	-10
O=C(OCn1ncc(Cl)c(Cl)c1=O)c1ccc(F)cc1	i	.	.	-6	.	.	.	.	.	.
O=C1CCc2cc(S(=O)(=O)Nc3ccccc3)cc3c2N1CC3	i	1	-2	3	-2	i	.	.	.	.
CCc1c(C)nc2ncnn2c1NCCc1ccc(OC)cc1	25*	-17	-1	-5	0	i	i	i	-0.82	-20
CCC1=NN(C(=O)CCc2ccccc2)C(O)(C(F)(F)F)C1 (centres undefined)	i	0	7	-3	0	i	.	.	.	.
C=CCN(C(=O)c1cccc(S(=O)(=O)N2CCN(C)CC2)c1)c1nc(-c2ccccc2)cs1	100*	10	-2	-3	-2	i	20%*	i	-1	-7
CCCC(=O)Nc1c2c(nn1-c1ccc(OC)cc1)CS(=O)(=O)C2	i	8	6	-5	-2	i	.	.	.	.
COc1cc(NC(=O)CCl)ccc(=O)c1	.	0	1	.	0	.	.	.	.	.
CN1c2ccccc2C(O)=C(C(=S)Nc2ccc(Cl)cc2)S1(=O)=O	100*	-9	-2	-4	-2	i	20%*	i	-0.92	-8
COc1ccc(S(=O)(=O)N(Cc2ccccc2)Cc2nc3ccccc3c(=O)[nH]2)cc1	i	10	-3	-2	-2	i	.	.	.	.
Cc1ccc(CNC(=O)CSc2nc3ccccc3c(=O)n2CC2CCCO2)cc1 (centres undefined)	.	-2	-1	2	-2	i	.	.	.	.
O=C(NCc1ccccc1)C(C1CC1)n1c(=O)c(-c2ccco2)nc2ccccc21 (centres undefined)	.	.	-2	.	.	.	.	.	.	.
CCCCN(C)C(=O)c1ccc(Nc2nc(C(N)COCc3ccccc3)cs2)nc1 (centres undefined)	.	1	1	.	2	.	.	.	.	.
CC(C)(C)N(Cc1ccccc1)C(=O)COC(=O)c1ccccc1SCC(=O)N1CCCC1	i	9	-6	3	-1	i	.	.	.	.
CN(C)c1ccc(/C=C2\CCCc3c2nc2ccccc2c3C(=O)O)cc1	i	-5	3	-3	1	i	.	.	.	.
COc1cccc(C2=CC(c3cccc(OC)c3OC)n3nnnc3N2)c1 (centres undefined)	i	-7	-3	-6	2	i	.	.	.	.
CC12CC3(C)CC(C)(C1)CC(C(=O)NC1=NCCS1)(C2)C3	25*	19	1	-2	4	i	i	i	-1.1	-4
Cc1ccc(SCC(=O)c2cc(C)c(O)c(C)c2)cc1	i	-4	-7	-3	3	i	.	.	.	.
O=C(Nc1cc(S(=O)(=O)N2CCCCC2)ccc1O)c1ccccc1NS(=O)(=O)c1ccc(F)c(F)c1	25*	7	-2	0	-2	i	50%*	i	-0.8	-10
Cc1ccc(SCC(=O)Nc2cccc(C)c2)cc1	i	-1	5	-1	-2	i	.	.	.	.
C/C(=N\NC(=O)c1c(C)nc2ccccn12)c1ccco1	i	1	1	0	-2	i	.	.	.	.
SMILES	ANO1 block	MC4R antag cAMP	m5-HT2A agonist	beta cell repl	MC4R ag barr	ANO1 activ	TMEM16A reconf	TMEM16A Ca cntr	Parental YFP cnt	ClC-1 inh
O=C(COc1ccccc1Br)c1ccc(O)cc1O	100*	7	1	2	0	i	i	i	-1	-10
Cc1ccc(C2(c3ccccc3)NC(=O)N(CC(=O)NCc3ccco3)C2=O)cc1C (centres undefined)	.	7	-2	-6	1	i	.	.	.	.
CCCCOC(=O)C1=C(C)Nc2ncnn2C1c1ccc(OCC)c(OC)c1 (centres undefined)	25*	5	1	0	-1	i	i	i	-1.1	0
O=C(COC(=O)/C=C/c1ccc(OC(F)F)cc1)Nc1cccc(S(=O)(=O)N2CCOCC2)c1	.	10	-6	-1	-2	i	.	.	.	.
O=C(CS(=O)CC(=O)N(CC(=O)NC1CCCC1)C1CCCC1)Nc1ccc(F)cc1 (centres undefined)	25*	9	-2	0	0	.	i	i	-1.1	-8
COc1cc(OC)nc(Nc2nc(C(N)Cc3ccccc3)cs2)n1 (centres undefined)	.	-4	-5	.	0	.	.	.	.	.
Cn1cnc(S(=O)(=O)NCc2ccc(Br)cc2)c1	i	14	5	1	-1	i	.	.	.	.
CCCN(CC(=O)Nc1ccccc1C)C(=O)Cc1c(C)nc2ccccc2c1C	.	5	1	-4	-1	i	.	.	.	.
O=C(C1CCCCC1)N1CCN(c2ccnc3cc(Cl)ccc23)CC1	25*	5	5	-6	0	i	18%*	i	-1	-14
CCCn1nnnc1NCc1ccccc1OCc1ccc(F)cc1	i	-7	3	4	1	i	i	i	-1.1	-7
O=C(c1cc(-c2ccccc2)nc2ccccc12)N1N=C(C(F)F)CC1(O)C(F)F (centres undefined)	100*	5	1	0	2	i	i	i	-0.95	-4
O=C(Cn1cnc2c(NC(=O)OCc3ccccc3)ncnc21)NCc1ccccn1	.	7	-4	-3	0	i	.	.	.	.
